The values below come from publication PMC3188669 (Journal of medicinal chemistry, 2011).

Data set [1] has as its system human basal cell carcinoma (BCC1) cells. Put plainly: PS uptake, retention and subcellular localization in BCC1 cells. The settings on record: for lowering of cellular uptake relative to PS 4: 30 min, 200 nM PS; for lowering of cellular uptake relative to PS 4 / subcellular localization after 30 min incubation: serum-free DMEM. In kind it is cell-based. A digest of the protocol:
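Subconfluent BCC1 cells grown in DMEM with 10% FCS were washed twice in serum-free DMEM. They were incubated with test compound in DMEM with or without 10% FCS: 30 min serum-free at 0.2 μM or 3.2 μM, or 24 h at 3.2 μM. Cells were washed and imaged at 640X under phase contrast and fluorescence (Ex 410/40, Em 675/750 nm). Redistribution was imaged again after 4 h in compound- and serum-free DMEM.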

For data set [2], the system named is Colon26 cells. Put plainly: In vitro photosensitizing efficacy, MTT assay. In kind it is cell-based, mouse. Particulars: 24 h incubation, variable light doses; for in vitro efficacy (PS 4, 12, 23): Colon26, 0.0625 μM. The method, boiled down:
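Colon26 cells were seeded at 3 × 10³ cells/well in RPMI with 10% FCS and left overnight. Test compound was added for 24 h at 37°C in the dark, then replaced with drug-free complete medium. Cells were irradiated at 0–4 J/cm² at the compound's absorption peak (660–674 nm), 3.2 mW/cm², using an argon-pumped dye laser. After 48 h in the dark, MTT was added for the last 4 h and formazan was dissolved in DMSO. A570 was read. Survival was plotted against light dose; 4 wells, 3 independent repeats.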

Data set [3] concerns Colon26 cells. Put plainly: PS uptake by Colon26 cells, flow cytometry. The settings on record: 24 h post incubation. In kind it is cell-based, mouse. A digest of the protocol: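 Colon26 cells were seeded at 0.33 × 10⁶/well and left overnight. Test compound was added at 100, 200, 400 or 800 nM in triplicate at 37°C, with compound-free wells for autofluorescence. Cells were trypsinised, neutralised in cold medium with 2% FCS, spun at 500 g for 5 min at 4°C, and resuspended in cold PBS/2% FCS on ice in the dark. Flow cytometry used Ex 633 nm and Em 730±45 nm, 10,000 events; mean fluorescence of triplicates minus autofluorescence.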
(In general: A flow cytometer gives signals particle by particle.)

For data set [4], the system named is Colon26 tumors. Put plainly: In vivo optical fluorescence imaging in BALB/c mice bearing Colon26 tumors. Particulars: for tumor versus skin fluorescence after tumor removal: 1 μmol/kg, 24 h post injection. The method, boiled down:
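Colon26 cells (1×10⁶ in 50 μL serum-free RPMI) were injected subcutaneously into the right posterior axilla and grown to 4–5 mm. Hair was removed the day before dosing. Mice were imaged under ip ketamine/xylazine with 540/40 nm illumination and a long-pass filter for 667/676 nm emission, and autofluorescence was removed by spectral unmixing. Tumor ROI was 20 mm, mean ± SD of 3 mice. After imaging, the tumor was excised and the skin flap imaged.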

Data set [5] has as its system STAT3. Put plainly: Light-mediated photoreaction in BCC1 cells. It is filed as cell-based, human. Particulars: 2 h PS, 665 nm, 3 J/cm^2. The method, boiled down: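 Subconfluent BCC1 cells were incubated 2 h in serum-free DMEM with 2-fold serial dilutions of test compound and then washed. They were irradiated in serum-free medium at 37°C with 665 nm dye-laser light for 9 min and extracted immediately. Cell PS was measured by extract fluorescence (Ex 415, Em 667 nm). RIPA lysates (20 μg) were immunoblotted for STAT3, EGFR, p38 and P-p38 with ECL detection. STAT3 crosslinking was expressed as % monomer converted to dimer form I.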

The subject of data set [6] is Colon26 tumors. Put plainly: PET imaging and biodistribution in BALB/c mice bearing Colon26 tumors. It is filed as in vivo. The settings on record: for time post injection giving the best imaging contrast: PET.
The test system of data set [7] is Colon26 tumors. Put plainly: In vivo PDT efficacy in BALB/c mice bearing Colon26 tumors. Particulars: 1.0 μmol/kg, light 128 J/cm^2, 14 mW/cm^2 at 24 h post injection, 10 mice/group. A digest of the protocol: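 Hair around the subcutaneous tumor was removed. At 4–5 mm diameter, mice received test compound at 1 μmol/kg. At 24 h, unanaesthetised mice restrained in holders were irradiated at 660–674 nm according to compound, with power monitored throughout. Mice were checked daily and volume was calculated as L×W²/2. Cure meant no palpable tumor by day 60–90; mice were euthanised at 400 mm³.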

Bounds are passed on as bounds.

With `CC[C@H]1c2cc3[nH]c4c(c5nc(cc6[nH]c(cc(n2)[C@@H]1C)c(C(C)OCc1cccc(I)c1)c6C)C(C)=C5CCC(=O)O)CC(=O)c4c3C` (stereo partly drawn) [PS 23, 3-deacetyl-3-(1′-m-iodobenzyloxyethyl)-7,8-dihydrophylloerythrin], in data set [1], the “lowering of cellular uptake relative to PS 4” value was found to be 2 fold. The “in vitro efficacy (PS 4, 12, 23)” value in data set [2] is reported as “comparable in vitro efficacy”. The “PS uptake by Colon26 cells (rank order)” value in data set [3] was “PS 4 ≥ 23 > 12”. In addition, the “tumor versus skin fluorescence after tumor removal” value in data set [4] is reported as “tumor avid”.
Turning to `CCC1=C(C)c2cc3[nH]c(cc4nc(c5c6[nH]c(cc1n2)c(C)c6C(=O)C5)C(CCC(=O)OC)[C@@H]4C)c(C)c3C(C)OCc1cccc(I)c1` (stereo partly drawn) [PS 1, Methyl 3-devinyl-3-{1′-(m-iodobenzyoxy)-ethyl}pyropheophoride-a], in data set [1] (3.2 μM PS 1 or 0.2 μM PS 4), the “subcellular localization after subsequent 4 h incubation in PS-free medium” value is on record as “lysosomal compartment”. Further, in data set [1], the “lowering of cellular uptake relative to PS 4” value was > 100 fold and the “subcellular localization after 30 min incubation” value is recorded as “mitochondrial compartment”. Moreover, the “fluorescence (uptake) in presence of 10% fetal calf serum” value in data set [1] (data not shown) is recorded as ~ 5 fold lower. Moreover, the “photoreaction quantifiable by the biochemical markers” value in data set [5] is reported as “ineffective”.
Take `CCc1c(C)c2cc3nc(c4c5[nH]c(cc6nc(cc1[nH]2)C(C)=C6C(C)OCc1cccc(I)c1)c(C)c5C(=O)C4)[C@@H](CCC(=O)O)[C@@H]3C` (stereo partly drawn) [PS 12, 3-devinyl-3-ethyl-8-{1′-(m-iodobenzyoxy)-ethyl}-pyropheophoride-a]: the “in vitro efficacy (PS 4, 12, 23)” value in data set [2] is “comparable in vitro efficacy”. Moreover, the “PS uptake by Colon26 cells (rank order)” value in data set [3] is “PS 4 ≥ 23 > 12”. Moreover, the “tumor uptake by fluorescence imaging” value in data set [4] (1.0 μmol/kg i.v., 24, 48 and 72 h post-injection, 3 mice/group) is reported as “lower tumor uptake”.
As to `CCC1=C(C)c2cc3[nH]c(cc4nc(c5c6[nH]c(cc1n2)c(C)c6C(=O)C5)C(CCC(=O)O)[C@@H]4C)c(C)c3C(C)OCc1cccc([124I])c1` (stereo partly drawn) [PS 6], the “tumor uptake (PET)” value in data set [6] (24, 48 and 72 h post injection) is “significant tumor uptake”. In data set [6] (BALB/c mice, Colon26 tumor), the “time of maximum tumor uptake post injection” value is 24 h and the “time post injection giving the best imaging contrast” value is 72 h.
In the case of `CC[C@H]1c2cc3[nH]c4c(c5nc(cc6[nH]c(cc(n2)[C@@H]1C)c(C(C)OCc1cccc([124I])c1)c6C)C(C)=C5CCC(=O)O)CC(=O)c4c3C` (stereo partly drawn) [PS 27], the “time post injection giving the best imaging contrast” value in data set [6] (BALB/c mice, Colon26 tumor) was found to be 72 h.
As for `CCC1=C(C)c2cc3[nH]c(cc4nc(c5c6[nH]c(cc1n2)c(C)c6C(=O)C5)C(CCC(=O)O)[C@@H]4C)c(C)c3C(C)OCc1cccc(I)c1` (stereo partly drawn) [PS 4, 3-devinyl-3-{1′-(m-iodobenzyoxy)-ethyl} pyropheophoride-a], the “subcellular localization after 30 min incubation” value in data set [1] was “mitochondrial compartment”. Moreover, the “in vitro efficacy (PS 4, 12, 23)” value in data set [2] is on record as “comparable in vitro efficacy”. Further, the “relative PDT efficacy in vitro (PS 1, 4, 7)” value in data set [2] (Colon26, 0.3 μM) is recorded as “most effective”. Further, the “PS uptake by Colon26 cells (rank order)” value in data set [3] is recorded as “PS 4 ≥ 23 > 12”. For the same compound, in data set [6] (BALB/c mice, Colon26 tumor), the “time post injection giving the best imaging contrast” value amounted to 72 h. Also, the “tumor versus skin fluorescence after tumor removal” value in data set [4] was “tumor avid”.
For “Peglate 3-devinyl-3-{1′-(m-iodobenzyoxy)ethyl}pyropheophoride-a [PS 7]”, the “cellular uptake in presence of serum proteins versus serum-free” value in data set [1] (3.2 μM, 24 h, 10% fetal calf serum) is “several-fold higher”. Besides, the “subcellular localization after 24 h incubation” value in data set [1] (3.2 μM, regardless of the incubation conditions) is given as “endosomal/lysosomal compartment”. For the same compound, in data set [1], the “lowering of cellular uptake relative to PS 4” value is reported as > 100 fold. Also, the “photoreaction quantifiable by the biochemical markers” value in data set [5] is “ineffective”. In addition, the “tumor cure (tumor-free on day 60), first series (Fig. 7A)” value in data set [7] is on record as “ineffective”.
